# Assay outcomes deposited in PubChem BioAssay by several laboratories.
# Sampled rows, rich in hits. Any-hit rate of the full collection: about 4.1%.
# KCNQ1 block = inhibitors of human KCNQ1 potassium channel | 310,000 compounds, 1.3% hits | B-score at 10 µM | CHO-K1 KCNQ1, FluxOR thallium flux fluorescence; active compounds read high | P51787;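 active means compounds whose thallium flux B-score, printed positive for inhibition, exceeds three library SD while starting fluorescence stays within three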;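 further: channel opened by potassium depolarization with thallium stimulus after 20 min compound exposure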
# KCNQ1 act = potentiates or activates the human KCNQ1 potassium channel | CHO-K1 KCNQ1, thallium flux FluxOR fluorescence; active compounds read high | 310,000 compounds, 0.35% hits | B-score at 10 µM;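 active means fluorescence ratio B-score, a plate-corrected score, at least three library SD, with initial intensity B-score within 5 SD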
#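 System: Stable KCNQ1 CHO-K1 line | Incubation: 90 min dye loading and 20 min compound exposure, both at room temperature | Measure: Ratio B score | Medium: Assay buffer for compound exposure, DMSO matched across wells | Compound dosing: Single-concentration screen | Probe or stimulus: K+/Tl+ depolarizing stimulus | Measured by: Kinetic FluxOR fluorescence, 10 s baseline plus 110 s post-stimulus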
# KCNK3 block = human KCNK3 channel inhibition, primary screen | CHO-KCNK3 thallium flux, FluxOR fluorescence; active compounds read low | B-score at 10 µM | 340,000 compounds, 0.84% hits | AID 602410;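 active means B-score under library mean minus 4 SD, starting fluorescence ratio at most library mean plus 5 SD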;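 further: more negative B-score means stronger inhibition of thallium flux through KCNK3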
# hERG rescue = shields human hERG channel from block by proarrhythmic agents; Q12809; activation (rescue from dofetilide block), less the hit threshold, % at 10 µM; AID 1511; CHO-hERG, FluxOR thallium flux, dofetilide IC70 present; 310,000 compounds, 0.51% hits;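 active means activation above the mean of controls blocked by dofetilide plus 5 SD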;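 further: thallium influx through hERG after potassium depolarization seen as dye fluorescence rise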
# Cl transport mod = modulates chloride dependent transport by human KCC2; Q9H2X9; KCC2 cells, thallium flux FluoZin-2 fluorescence; B-score of Tl+ flux slope (higher = more flux/activation; lower = inhibition) at 10 µM; 190,000 compounds, 2.2% hits; AID 1456;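 active means thallium flux slope and its plate-corrected score both differing from the plate sample mean at a set confidence after two filtering rounds, in either direction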;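 further: slope of fluorescence scaled to starting intensity during 10 to 20 s after thallium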
# KCNK9 inh = inhibitors of human KCNK9 two-pore domain potassium channel; Q9NPC2; B-score at 10 µM; HEK293 KCNK9, FluxOR thallium flux fluorescence; active compounds read low; 310,000 compounds, 1.2% hits;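 active means ratio B-score over 3 SD below the library mean, with starting fluorescence within 5 SD of its mean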;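 further: negative B-score means less thallium flux so channel inhibition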
# KCC2 sec1 = confirmation of human KCC2 transport modulators. shares compounds with Cl transport mod. HEK293-KCC2, thallium flux, FluoZin2 fluorescence; active compounds read high. normalised thallium flux (F/F0 slope) at 10 µM. 3,700 compounds, 15% hits;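 active means thallium flux slope above the same plate's solvent-only control mean plus 3 SD; inconclusive means the two replicate wells disagree; inactive means no significant difference from solvent-only control wells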
# KCC2 bumet counter = bumetanide-insensitive thallium flux in KCC2 cells with ouabain, counter-screen | shares compounds with Cl transport mod | HEK293-KCC2 + bumetanide/ouabain, thallium flux FluoZin2; active compounds read high | normalized thallium flux at 10 µM | 3,700 compounds, 49% hits;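 active means thallium entry rate above the same plate's blocked-transporter control wells by more than 3 SD; inconclusive means the two repeat wells disagree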;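 further: raw slope of fluorescence over initial fluorescence between 10 and 20 s after thallium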
# KCC2 sec2 = confirmation of human KCC2 transport modulators. normalized thallium flux at 10 µM. HEK293-KCC2, thallium flux FluoZin2 fluorescence; actives lie on both sides; F/F0 rise rate, 10–20 s post-thallium. shares compounds with Cl transport mod. AID 1715. 3,700 compounds, 23% hits;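 active means thallium flux slope more than 3 SD above or below the plate's solvent-only control mean, mostly below; inconclusive means the two repeat wells disagreed; inactive means no significant shift from solvent-only controls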;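 further: raw slope with 0.1% DMSO as baseline and bumetanide as block control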
# HEK293 Tl flux = parental HEK flux effect, counter-screen; thallium flux rate (normalised fluorescence) at 10 µM; HEK293 parental cells, thallium flux FluoZin2, ouabain; baseline-ratio fluorescence slope, 10–20 s after thallium; shares compounds with Cl transport mod; AID 1716; 3,700 compounds, 46% hits;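 active means thallium flux rate significantly above the same plate's solvent-only control wells, beyond their mean plus 3 SD; inconclusive means the two replicate wells gave conflicting results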
# KCC2 ouabain = KCC2 (human) modulation, ouabain retest. raw Tl+ flux slope (below DMSO = inhibition, above = activation) at 10 µM. shares compounds with Cl transport mod. AID 1717. 3,700 compounds, 48% hits. HEK293-KCC2, thallium flux FluoZin2 fluorescence; bidirectional: low = inhibitor, high = activator;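 active means thallium flux slope beyond 3 SD from same-plate DMSO control mean in most replicates, usually higher, sometimes lower; inconclusive means repeat tests gave conflicting results; inactive means no significant difference from controls in most replicates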;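 further: slope of initial-normalized fluorescence between seconds 10 and 20 after thallium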
# HEK counter2 = counter-screen for KCC2 modulators: effect in parental HEK293 cells | 3,700 compounds, 33% hits | thallium flux slope at 10 µM | AID 1718 | shares compounds with Cl transport mod | thallium flux FluoZin-2 fluorescence slope;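 active means thallium flux slope above the same plate's solvent-control mean plus 3 SD in both duplicate wells; inconclusive means duplicate wells that disagreed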;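 further: run without ouabain in cells lacking the KCC2 cotransporter; slope of fluorescence scaled to its starting value between 10 and 20 s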
# * hit, by the source's call; i = inactive; ? = inconclusive; nt = no result given.
SMILES,KCNQ1 block,KCNQ1 act,KCNK3 block,hERG rescue,Cl transport mod,KCNK9 inh,KCC2 sec1,KCC2 bumet counter,KCC2 sec2,HEK293 Tl flux,KCC2 ouabain,HEK counter2
COCCN(C(=O)CNC(=O)c1cccs1)C(C(=O)NC1CCCCC1)c1ccco1 (configuration not stated),nt,nt,i,nt,nt,nt,0.007,0.0041,0.034,0.0069,0.019,0.011
O=C(CSc1nc2ccccc2c(=O)n1Cc1ccco1)N1CCCC1,i,i,i,-4,-1.7,i,nt,nt,nt,nt,nt,nt
COc1ccccc1N1C(=O)CSC1=NC(=O)c1ccccc1,i,i,i,-6,-0.25,i,nt,nt,nt,nt,nt,nt
CCCCCNC(=O)c1ccc2c(=O)[nH]c3c(C(=O)NCC4CCCO4)sc(=S)n3c2c1 (configuration not stated),i,i,i,-20,-1.8,i,nt,nt,nt,nt,nt,nt
CCC[C@H]1CC(=O)C=C(c2ccc(OC)cc2)ON1C(=O)OC(C)(C)C,nt,nt,i,nt,nt,nt,nt,nt,nt,nt,nt,nt
CC1(CCc2ccccc2)NC(=S)N(c2ccc(Cl)cc2)N1 (configuration not stated),i,i,i,-6,-0.03,i,nt,nt,nt,nt,nt,nt
O=C(C1CCCCC1)N1CCCC(c2nc3c(nnn3Cc3ccccc3)c(=O)[nH]2)C1 (configuration not stated),i,i,i,-16,nt,i,0.0058,?,0.026*,0.0061*,0.016*,?
Cn1c(SCC(=O)c2cc(Cl)c(Cl)s2)nnc1-c1ccco1,i,i,i,-6,-5.3*,i,0.0071,0.03*,0.032,0.022*,0.025,0.017*
CC1=NN(c2nc3ccccc3s2)C(O)(C(F)(F)F)C1 (configuration not stated),i,i,i,-9,5.8*,i,0.0085,0.011*,0.03,0.012*,?,0.013*
CCN(C(=O)COC(=O)c1ccc(=O)n(Cc2ccccc2)n1)C1CCS(=O)(=O)C1 (configuration not stated),nt,nt,i,nt,nt,nt,nt,nt,nt,nt,nt,nt
O=C(NC(=S)Nc1ccccc1[N+](=O)[O-])c1ccco1,i,i,i,0,25*,i,0.017*,0.077*,0.038,0.032*,0.064*,0.016*
CCNC(=S)N/N=C(\C)c1ccc2ccccc2c1OC(F)F,i,i,i,-10,7.7*,i,0.012*,0.062*,0.037,0.022*,0.046*,0.015*
Cc1ccc(NC(=O)c2ncn(CCCNCc3ccccn3)n2)cc1C,nt,nt,i,nt,nt,nt,nt,nt,nt,nt,nt,nt
Cc1ccc2c(c1)C1CN(C)CCC1N2C(=S)NC(=O)c1ccc(Cl)cc1Cl (configuration not stated),i,i,i,-11,61*,i,0.023*,0.11*,0.03,0.032*,0.061*,0.013*
CC(=O)C1CCC2C3CC=C4N(C)C(=O)CCC4(C)C3CCC12C (configuration not stated),nt,nt,i,nt,nt,nt,nt,nt,nt,nt,nt,nt
C=CCNC(=S)N/N=C/c1ccc(C(F)(F)F)cc1,i,i,i,-3,3.5*,i,0.012,0.016*,0.036,?,?,?
NC(=S)N=Nc1c(O)n(CCCl)c2ccccc12,i,i,i,-5,13*,i,0.024*,0.031*,?,0.018*,0.027*,0.019*
